Screening results from PubChem.
DTT redox prof = compounds producing H2O2 with reducing agent – biochemical, NIH compound library profiling, artefact control for MLSCN library redox annotation, primary screen; DTT-dependent redox cycling H2O2, phenol red/HRP absorbance; 100% = 100 µM peroxide control, 0% = buffer; 200,000 compounds, 0.03% hits; activation, % at 10 µM;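 active means activation of at least 50% relative to the plate's high and low controls in the primary single-dose screen; inactive means activation below 50%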;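 further: compound incubated with DTT at 0.8 mM final as the reducing agent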
KCC2 mod = modulates chloride dependent transport by human KCC2; Q9H2X9; KCC2 cells, thallium flux FluoZin-2 fluorescence; B-score of Tl+ flux slope (higher = more flux/activation; lower = inhibition) at 10 µM; 190,000 compounds, 2.2% hits; AID 1456;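 active means thallium flux slope and its plate-corrected score both differing from the plate sample mean at a set confidence after two filtering rounds, in either direction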;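 further: slope of fluorescence scaled to starting intensity during 10 to 20 s after thallium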
Dynein cargo inh = dynein cargo transport inhibition; 3617.4 mouse cells, GR-EGFP nuclear translocation imaging; test concentration mostly 20 µM; stimulated with dexamethasone, 1 µM; active compounds read low; 220,000 compounds, 0.47% hits; z-score, hits read low;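 active means plate z-score of nuclear minus cytoplasmic receptor signal below a set negative limit, without overly bright fluorescence or cell loss, cut at about -3.5 in these data, passing the limit was not always enough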;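 further: z-score of nuclear minus cytoplasmic ring GR-EGFP intensity difference per well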
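medium = tetracycline-free induction medium containing charcoal-stripped FBS | probe or stimulus = dexamethasone, 1.0 µM final | timing = 48 h induction, then 1 h compound, then 30 min agonist, 37 °C | detection = automated 10x imaging of fixed Hoechst-stained cells | read-out basis = nuclear versus cytoplasmic GR-EGFP signal, averaged per well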
ROMK mod = modulators of human ROMK potassium channel; 130,000 compounds, 2% hits; AID 1918; Tet-inducible ROMK, thallium flux fluorescence; actives lie on both sides; B-score at 10 µM; P48048;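 active means signal ratio slope over the read window, or its plate-corrected B-score, at least 3 SD from the plate mean, either direction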;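 further: B-score of the F/F0 ratio slope over 7 to 12 s after thallium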
Target sequence (P48048 whole entry, looked up): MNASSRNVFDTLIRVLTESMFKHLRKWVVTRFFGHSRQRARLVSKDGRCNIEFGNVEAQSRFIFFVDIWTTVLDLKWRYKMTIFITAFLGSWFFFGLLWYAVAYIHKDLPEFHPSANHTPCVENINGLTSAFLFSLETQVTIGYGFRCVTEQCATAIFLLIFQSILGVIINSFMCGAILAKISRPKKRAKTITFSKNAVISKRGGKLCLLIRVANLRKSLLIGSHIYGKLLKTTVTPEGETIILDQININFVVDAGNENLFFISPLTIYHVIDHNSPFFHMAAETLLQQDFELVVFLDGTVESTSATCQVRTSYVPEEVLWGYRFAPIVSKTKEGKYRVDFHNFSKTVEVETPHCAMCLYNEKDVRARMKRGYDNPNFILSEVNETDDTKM
Autophagy mod = alters autophagy in cells; calls only at 10 µM (by protocol); MEF GFP-LC3 puncta imaging; test concentration mostly 10 µM; 190,000 compounds, 0.98% hits; AID 463193;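 active means percentage of spot-positive cells more than 3 SD above its plate mean, without a fluorescence outlier flag or 80% toxicity; inconclusive means no clear call, values can overlap the other calls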;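 further: spot-positive cell cutoff set from DMSO-treated cells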
ROMK hit retest = confirmation of human ROMK potassium channel modulators; shares compounds with ROMK mod; ROMK thallium flux, fluorescence ratio; active compounds read low; normalized thallium flux (F/F0 slope) at 10 µM; 3,000 compounds, 54% hits;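 active means Flux at 10 µM at least 3 SD below or above vehicle control mean in one or both replicates; inconclusive means no clear call, values can overlap the other calls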
* hit, by the source's call; i = inactive; ? = inconclusive; · = not tested or not shown; + = active, no number. Compounds with a hit are over-represented: about 4.1% of the library has one in this group of screens.

SMILES	DTT redox prof	KCC2 mod	Dynein cargo inh	ROMK mod	Autophagy mod	ROMK hit retest
OCCNCC(O)Cn1ccc2ccccc21 (stereo unspecified)	2	-0.0069	0.36	·	i	·
Cc1c(NC(=S)NC(=O)C2CCCCC2)c(=O)n(-c2ccccc2)n1C	0	1.7	-0.65	0.89	i	·
Fc1cccc(-c2oncc2-c2nnnn2-c2ccc(Cl)cc2)c1	0	-1.4	-0.24	-7.4*	i	0.073
CC(C)Nc1nnc(SC(C)C(=O)NCc2ccc3c(c2)OCO3)s1 (stereo unspecified)	-1	-0.055	-0.2	1.7*	i	0.077
CCOc1ccccc1C(=O)NCC(=O)OCC(=O)NCCc1ccc(S(N)(=O)=O)cc1	-1	2.2	0.63	-2.8*	i	0.085
CCOC(=O)c1c(C)oc2ccc(NS(=O)(=O)c3ccc4c5c(cccc35)C(=O)N4)cc12	1	0.031	1.4	-3*	i	0.084
CCCCCc1ccc(OCCC[n+]2ccccc2)c(CCCCC)c1	·	0.39	-0.74	·	·	0.06*
CC(C)(C)NCC(O)COc1ccccc1C(C)(C)C (stereo unspecified)	0	0.077	0.21	-3.8*	i	0.078
COCCCn1c(C)nc2c(c1=O)c1nc3ccccc3nc1n2CCc1ccccc1	-4	·	0.068	-4*	i	0.05*
CCCCC[C@H](O)/C=C/C1=C(CCCCCCC(=O)O)C(=O)CC1	-1	-2.6	-0.48	·	i	0.081
CCn1c2ccccc2c2cc(/C=N/O)ccc21	0	-0.51	-0.63	0.04	i	·
Cc1cc(OC(=O)c2ccc(S(=O)(=O)N3CCOCC3)cc2)c([N+](=O)[O-])c(=O)[nH]1	-9	·	1.6	0.46	i	·
Cc1ccc(-c2nn3c(C)nnc3s2)cc1NCc1c(F)cccc1Cl	-1	-0.36	-0.65	·	i	0.075
O=C(CCOc1ccccc1)Nc1ccc([N+](=O)[O-])cc1	0	-1.5	-0.69	-0.93	i	·
CCN(CC)C(=O)CSc1nc2ccccc2c(=O)n1CC1CCCCC1	0	-2.7	-0.44	-2.4	i	0.061*
N#Cc1sc2nc(-c3ccccc3)cc(C(F)(F)F)c2c1N	0	-0.92	0.96	-4.4*	+	0.063*
Clc1nc(-c2cccnc2)nc2scc(-c3ccccc3)c12	2	0.86	-1.9	-0.19	i	·
CC(C)NC(=O)NC(=O)COC(=O)/C=C/c1ccccc1[N+](=O)[O-]	-1	-1.5	-0.17	-0.49	i	·
CCN(CC)CC1CCCCN1CC(=O)N1c2ccccc2C(=O)Nc2cccnc21 (stereo unspecified)	·	-0.41	·	·	·	·
O=C1c2cccc3cccc(c23)C(=O)N1Cc1cccnc1	·	-0.037	-0.13	·	·	·
CC1CN(C(=O)c2ccccc2)c2ccccc2NC1=O (stereo unspecified)	-1	0.29	-0.32	-1.5*	i	0.078
Cc1ccc(-c2nnc(Cc3ccc([N+](=O)[O-])cc3)o2)cc1	-1	-0.38	1.3	-2	i	·
COc1ccc(Cn2nc(-c3ccccc3)c(N3CCCCC3)cc2=O)cc1	-1	-0.17	0.7	-4.4*	i	?
Clc1ccc2nc3ccccn3c2c1	-3	·	0.82	3.6*	i	0.092
COC(=O)c1ccc(Oc2cc(C)nc(-n3nc(C)cc3C)n2)cc1	0	0.15	0.58	4.9*	i	0.093
SMILES	DTT redox prof	KCC2 mod	Dynein cargo inh	ROMK mod	Autophagy mod	ROMK hit retest
COc1cc2cc(C(c3nnnn3C(C)(C)C)N3CCc4ccccc4C3)c(=O)[nH]c2cc1OC (stereo unspecified)	1	-0.89	-0.29	-3.6*	i	?
COc1ccc(C2=NN(C(=O)CCC(=O)O)C(c3cccs3)C2)cc1 (stereo unspecified)	0	0.29	0.3	-3.5*	i	0.075
Oc1ccc(/C=C/c2ccc3ccccc3n2)cc1	-1	-3.4	-0.6	0.42	i	·
O=C(Cn1c(=O)n(CCc2c[nH]c3ccccc23)c(=O)c2cccnc21)Nc1ccccc1F	1	-0.098	-0.99	2.8*	i	0.078
CCNc1ccc(Br)cc(C(=O)/C=C/c2ccc(Cl)cc2)c1=O	1	-0.72	-2.5	0.34	i	·
O=C1/C(=C\c2ccc(O)c(O)c2)C(c2ccccc2)=NN1c1ccccc1	0	-0.62	0.4	-3.9*	i	?
COc1cc(NC(C)CCCN)c2ncccc2c1Oc1ccccc1 (stereo unspecified)	0	0.46	-0.85	-3.6*	i	0.065*
CCCCc1ccc(S(=O)(=O)NCCc2ccncc2)cc1	2	·	-0.18	·	i	0.062*
CC1CCN(CCCNC(=O)c2ccc3c(=O)n(Cc4ccc(Cl)cc4)c(=S)[nH]c3c2)CC1	0	1.3	-5.1	-2.7*	+	0.061*
C=CCn1c(CCNC(=O)c2ccc(Cl)c(Cl)c2)nnc1SCCOc1ccc(OC)cc1	1	-1.3	0.53	·	i	·
CCOC(=O)CNC(=O)c1cccnc1Oc1ccc(Cl)cc1	·	-0.089	0.16	-0.39	·	·
CN(C)c1ccc(/C=N/NC(=O)CCCO)cc1	0	0.29	-1	·	i	·
CC(C)CC1NC(=O)N(Cc2nc3ccccc3s2)C1=O (stereo unspecified)	·	-0.95	0.17	·	·	·
Cc1ccc(C(N)=Nc2ccccc2)cc1	·	0.6	1.5	·	·	·
COc1ccc(CNCCC(c2ccc(F)cc2)c2ccc(OC)cc2)cc1 (stereo unspecified)	0	-0.23	1.4	-4.2*	i	0.053*
O=C(CCl)Nc1ccc(N=Nc2ccccc2)cc1	0	-1.1	-0.82	·	i	·
Cc1c(N=C2N=C(NC(=O)Nc3ccc(Cl)cc3)c3ccccc32)c(=O)n(-c2ccccc2)n1C	0	·	2.5	-3.9*	+	0.06*
Cc1ccc(/C=C2\SC(=S)N(C3CCS(=O)(=O)C3)C2=O)o1 (stereo unspecified)	0	0.4	-0.19	-1.9	i	·
CCN1/C(=C/c2ccc3ccccc3[n+]2CC)C=Cc2ccccc21	0	-3.6	2	-4.7*	+	0.038*
COc1ccc(NC(=O)C(CC(=O)O)C(C)c2ccccc2)cc1 (stereo unspecified)	-2	1.3	-0.97	0.49	i	·
CN(C)CCn1c(=S)[nH]c2ccccc2c1=O	0	0.17	0.88	-1.1	i	·
CC(Oc1ccc(Cl)cc1Cl)C(=O)OCn1nnc2ccccc2c1=O (stereo unspecified)	1	0.44	0.73	3.7*	i	0.083
CCC(C(=O)OCC(=O)Nc1ccc(SC(F)F)cc1)c1ccccc1 (stereo unspecified)	0	0.32	2.6	·	i	·
O=C(O)Cc1ccc(N=Cc2c(O)ccc3ccccc23)cc1	0	-3.4	-0.34	·	i	0.081
